# Data published in ChEMBL document CHEMBL3414463, “Discovery of potent and selective 8-fluorotriazolopyridine c-Met inhibitors” (J Med Chem, 2015).
# Tests used:
# [1] = target: T1, Hepatocyte growth factor receptor (Homo sapiens, UniProt P08581); experiment: Inhibition of recombinant c-Met kinase domain (unknown origin) incubated for 30 mins using gastrin peptide substrate by HTRF assay
# [2] = Half life in Sprague-Dawley rat at 0.25 mg/kg, iv; assay type: ADME, organism-based; parameters: dose 0.25 mg/kg, route intravenous; conditions: in vivo
# [3] = Volume of distribution at steady state in Sprague-Dawley rat at 0.25 mg/kg, iv; assay type: ADME, organism-based; parameters: dose 0.25 mg/kg, route intravenous; conditions: in vivo, read-out: Vdss
# Summary of the method: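 Male Sprague-Dawley rats were given a single IV dose of 0.25 mg/kg. The vehicle was DMSO, or for some compounds 20% (w/v) hydroxypropyl β-cyclodextrin in water adjusted to pH 3.5 with MSA. NC marks cases where the terminal disposition rate constant could not be characterized for lack of slope.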
# [4] = target: T1, Hepatocyte growth factor receptor; experiment: Inhibition of HGF-stimulated c-Met autophosphorylation in serum starved human PC3 cells pre-incubated for 1 hr followed by human recombinant HGF stimulation for 10 mins by quantitative electrochemiluminescence immunoassay; assay type: cell-based, PC-3
# Summary of the method: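 Serum-starved PC-3 cells (plated in high-glucose DMEM/10% FBS, then 16 h in low-glucose DMEM with 0.1% BSA) were treated with a 10-point inhibitor dilution for 1 h at 37 °C. Cells were then stimulated with 200 ng/mL recombinant human HGF for 10 min and lysed. Phospho-c-Met was captured with biotinylated anti-c-Met and 4G10 by electrochemiluminescence. IC50, n ≥ 2.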
# [5] = Oral bioavailability in Sprague-Dawley rat at 2 mg/kg; assay type: ADME, organism-based; conditions: in vivo
# Summary of the method: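 Male Sprague-Dawley rats given 2.0 mg/kg orally in 2% (w/v) hydroxypropylmethylcellulose, 1% (w/v) Tween 80 in water, pH 2.2 (adjusted with HCl or MSA). Some inhibitors instead used 10% (v/v) dimethylacetamide in the same vehicle.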
# [6] = AUC (0 to infinity) in Sprague-Dawley rat at 0.25 mg/kg, iv; assay type: ADME, organism-based, Plasma; parameters: dose 0.25 mg/kg, route intravenous, time infinity; conditions: Sprague-Dawley, plasma
# [7] = Clearance in Sprague-Dawley rat at 0.25 mg/kg, iv; assay type: ADME, organism-based; parameters: dose 0.25 mg/kg, route intravenous; conditions: Sprague-Dawley, in vivo
# Liver microsome [8] = experiment: Stability in rat liver microsomes assessed as compound turnover rate; assay type: ADME
# Liver microsome [9] = experiment: Stability in human liver microsomes assessed as compound turnover rate; assay type: ADME
# Cytochrome P450 3A4 = Cytochrome P450 3A4 (Homo sapiens, UniProt P08684); experiment: Inhibition of CYP3A4 (unknown origin); assay type: ADME
# Cytochrome P450 2D6 = Cytochrome P450 2D6 (Homo sapiens, UniProt P10635); experiment: Inhibition of CYP2D6 (unknown origin); assay type: ADME
# [10] = Drug level in mouse liver microsomes treated with 5-(8-Fluoro-3-(1-(3-methoxyquinolin-6-yl)ethyl)[1,2,4]-triazolo[4,3-a]pyridin-6-yl)-3-methylisoxazole assessed as compound formation in presence of NADPH by LC-MS/MS method; assay type: ADME
# Summary of the method: (§1)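 Compound incubated with NADPH in mouse, rat, dog, monkey or human liver microsomes. Metabolites were identified by accurate mass spectrometry and MS/MS, and selected ion chromatograms were used to build metabolite profiles.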
# Liver microsome [11] = experiment: Drug level in rat liver microsomes treated with 5-(8-Fluoro-3-(1-(3-methoxyquinolin-6-yl)ethyl)[1,2,4]-triazolo[4,3-a]pyridin-6-yl)-3-methylisoxazole assessed as compound formation in presence of NADPH by LC-MS/MS method; assay type: ADME; summary of the method: as §1
# Liver microsome [12] = experiment: Drug level in dog liver microsomes treated with 5-(8-Fluoro-3-(1-(3-methoxyquinolin-6-yl)ethyl)[1,2,4]-triazolo[4,3-a]pyridin-6-yl)-3-methylisoxazole assessed as compound formation in presence of NADPH by LC-MS/MS method; assay type: ADME, Canis lupus familiaris; summary of the method: as §1
# Sequence of Cytochrome P450 2D6 (P10635 whole entry): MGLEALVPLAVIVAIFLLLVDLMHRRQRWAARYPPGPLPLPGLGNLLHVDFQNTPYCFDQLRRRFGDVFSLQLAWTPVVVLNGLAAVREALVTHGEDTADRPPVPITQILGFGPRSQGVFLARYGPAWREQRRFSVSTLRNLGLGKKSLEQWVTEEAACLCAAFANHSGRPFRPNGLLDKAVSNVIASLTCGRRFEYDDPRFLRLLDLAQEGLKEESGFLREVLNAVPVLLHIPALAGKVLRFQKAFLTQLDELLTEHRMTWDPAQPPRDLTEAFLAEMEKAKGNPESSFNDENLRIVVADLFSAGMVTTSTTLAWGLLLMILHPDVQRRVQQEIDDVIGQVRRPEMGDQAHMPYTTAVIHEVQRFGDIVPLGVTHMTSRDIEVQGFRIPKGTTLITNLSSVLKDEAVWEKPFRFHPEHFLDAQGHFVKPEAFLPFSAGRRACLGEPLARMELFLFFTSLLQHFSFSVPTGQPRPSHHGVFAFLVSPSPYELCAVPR
# T1 sequence (P08581 whole entry, the tested form may be a part): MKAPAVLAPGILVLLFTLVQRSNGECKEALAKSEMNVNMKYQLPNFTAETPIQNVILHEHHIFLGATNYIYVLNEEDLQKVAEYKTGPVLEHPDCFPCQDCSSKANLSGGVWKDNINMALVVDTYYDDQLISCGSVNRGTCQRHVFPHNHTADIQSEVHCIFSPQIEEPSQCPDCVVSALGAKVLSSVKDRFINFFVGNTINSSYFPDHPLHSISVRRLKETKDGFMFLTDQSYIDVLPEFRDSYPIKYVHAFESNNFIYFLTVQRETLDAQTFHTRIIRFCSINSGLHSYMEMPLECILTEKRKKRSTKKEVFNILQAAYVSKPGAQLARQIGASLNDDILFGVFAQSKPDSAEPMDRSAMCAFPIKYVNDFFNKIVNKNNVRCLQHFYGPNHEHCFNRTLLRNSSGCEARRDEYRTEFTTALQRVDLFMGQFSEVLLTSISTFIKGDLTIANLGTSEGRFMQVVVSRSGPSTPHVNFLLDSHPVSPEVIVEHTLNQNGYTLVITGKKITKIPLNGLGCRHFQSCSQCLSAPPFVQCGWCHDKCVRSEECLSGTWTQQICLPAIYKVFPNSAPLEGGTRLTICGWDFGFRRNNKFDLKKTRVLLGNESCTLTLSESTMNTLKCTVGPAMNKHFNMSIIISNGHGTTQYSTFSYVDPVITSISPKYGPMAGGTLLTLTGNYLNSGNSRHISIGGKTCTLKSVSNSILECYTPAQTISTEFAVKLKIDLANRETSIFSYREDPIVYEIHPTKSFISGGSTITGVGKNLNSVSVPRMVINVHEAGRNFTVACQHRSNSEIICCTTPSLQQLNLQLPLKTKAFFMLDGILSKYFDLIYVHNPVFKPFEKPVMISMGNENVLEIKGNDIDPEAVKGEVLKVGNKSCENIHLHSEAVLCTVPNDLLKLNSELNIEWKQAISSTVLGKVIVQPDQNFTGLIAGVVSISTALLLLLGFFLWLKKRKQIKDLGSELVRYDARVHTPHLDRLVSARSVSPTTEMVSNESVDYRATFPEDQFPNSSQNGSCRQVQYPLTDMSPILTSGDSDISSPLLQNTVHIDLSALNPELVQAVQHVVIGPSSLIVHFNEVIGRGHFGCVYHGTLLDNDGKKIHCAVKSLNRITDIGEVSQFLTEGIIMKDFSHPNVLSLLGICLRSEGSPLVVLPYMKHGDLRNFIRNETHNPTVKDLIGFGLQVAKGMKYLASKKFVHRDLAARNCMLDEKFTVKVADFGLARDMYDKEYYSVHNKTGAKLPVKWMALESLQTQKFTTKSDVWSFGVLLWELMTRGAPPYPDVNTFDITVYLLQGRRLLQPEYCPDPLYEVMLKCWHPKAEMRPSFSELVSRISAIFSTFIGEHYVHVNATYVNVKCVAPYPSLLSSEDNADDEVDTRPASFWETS
# Sequence of Cytochrome P450 3A4 (P08684 whole entry): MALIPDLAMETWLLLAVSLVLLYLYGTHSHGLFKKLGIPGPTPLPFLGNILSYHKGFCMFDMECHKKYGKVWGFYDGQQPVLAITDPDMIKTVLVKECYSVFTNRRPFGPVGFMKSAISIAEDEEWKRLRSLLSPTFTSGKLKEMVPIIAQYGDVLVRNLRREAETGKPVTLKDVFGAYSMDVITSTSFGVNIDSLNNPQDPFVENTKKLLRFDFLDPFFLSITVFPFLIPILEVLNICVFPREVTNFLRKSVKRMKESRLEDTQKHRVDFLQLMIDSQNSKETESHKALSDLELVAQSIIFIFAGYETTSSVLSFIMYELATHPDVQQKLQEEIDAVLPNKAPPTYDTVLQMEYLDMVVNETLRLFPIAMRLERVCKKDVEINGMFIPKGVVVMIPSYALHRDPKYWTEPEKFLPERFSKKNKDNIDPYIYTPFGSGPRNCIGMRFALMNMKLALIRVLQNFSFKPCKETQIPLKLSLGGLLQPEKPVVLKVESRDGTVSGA
SMILES,IC50 [1] [nM],half-life [2] [h],Vd [3] [L/kg],IC50 [4] [nM],bioavailability [5] [%],AUC(0-inf) [6] [µM·h],clearance [7] [mL/min/kg],also measured
Cn1cc(-c2cc(F)c3nnc(Cc4ccc5ncccc5c4)n3c2)cn1,18,–,–,–,–,–,–,–
COc1cnc2ccc([C@@](C)(F)c3nnc4c(F)cc(-c5cnn(C)c5)cn34)cc2c1,5,2.2,0.64,7,27,2.5,4.5,–
CC(=O)Nc1nc2ccc(Cc3nnc4c(F)cc(-c5cnn(C)c5)cn34)cc2s1,67,–,–,–,–,–,–,–
COc1cnc2ccc(C(F)(F)c3nnc4c(F)cc(-c5cc(C)no5)cn34)cc2c1,3,–,0.09,8,35,101,< 0.167,Stability (Liver microsome [8]): Stable; Stability (Liver microsome [9]): Stable; inhibition (INH) (Cytochrome P450 3A4): Not Active; inhibition (INH) (Cytochrome P450 2D6): Not Active
Cn1cc(-c2cc(F)c3nnc(Cc4ccc5nccnc5c4)n3c2)cn1,182,–,–,–,–,–,–,–
COc1cnc2ccc(C(F)(F)c3nnc4c(F)cc(-c5cscn5)cn34)cc2c1,2,1.5,0.18,7,9,6.5,1.5,Stability (Liver microsome [8]): Stable; Stability (Liver microsome [9]): Stable; inhibition (INH) (Cytochrome P450 3A4): Not Active; inhibition (INH) (Cytochrome P450 2D6): Not Active
Fc1cc(-c2ccccc2)cn2c(Cc3ccc4ncccc4c3)nnc12,60,–,–,–,–,–,–,–
COc1cnc2ccc([C@@H](C)c3nnc4c(F)cc(-c5cc(C)no5)cn34)cc2c1,370,–,–,–,–,–,–,–
COc1cnc2ccc([C@H](C)c3nnc4c(F)cc(-c5cc(CO)no5)cn34)cc2c1,–,–,–,–,–,–,–,Drug metabolism [10]: metabolite_detected; Drug metabolism (Liver microsome [11]): metabolite_detected; Drug metabolism (Liver microsome [12]): metabolite_detected
Fc1cc(-c2ccccc2)cn2c(C(F)(F)c3ccc4ncccc4c3)nnc12,23,–,–,–,–,–,–,–
COc1cnc2ccc(C3(c4nnc5c(F)cc(-c6cc(C)no6)cn45)CC3)cc2c1,93,–,–,–,–,–,–,–
COc1cnc2ccc([C@@](C)(F)c3nnc4c(F)cc(-c5cc(C)ns5)cn34)cc2c1,5,1.1,1.25,4,10,0.52,22.2,–
Cc1cc(-c2cc(F)c3nnc([C@@](C)(F)c4ccc5ncccc5c4)n3c2)sn1,780,–,–,–,–,–,–,–
COc1cnc2ccc([C@H](C)c3nnc4c(F)cc(-c5cnn(C)c5)cn34)cc2c1,2,1.8,0.25,15,13,4.5,2.33,–
COc1cnc2ccc([C@@](C)(F)c3nnc4c(F)cc(-c5cc(C)no5)cn34)cc2c1,2,2.7,0.79,3,38,2.4,4.17,–
c1ccc(-c2ccc3nnc(Cc4ccc5ncccc5c4)n3c2)cc1,210,–,–,–,–,–,–,–
CC[C@@H](c1ccc2ncc(OC)cc2c1)c1nnc2c(F)cc(-c3cc(C)no3)cn12,28,–,–,67,–,–,–,–
Cn1cc(-c2cc(F)c3nnc(C(F)(F)c4ccc5ncccc5c4)n3c2)cn1,22,6.6,0.13,15,110,44.4,0.167,inhibition (INH) (Cytochrome P450 3A4): Not Active; inhibition (INH) (Cytochrome P450 2D6): Not Active
